SENP6 block: blocks the human protease SENP6 | Recombinant SENP6 catalytic domain, aminoluciferin luminescence | inhibition, % at 10 µM | 330,000 compounds, 1.8% hits | Q9GZR1;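 active = inhibition above about 50% at the single tested dose, limit read from the data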;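 note: plate controls were DMSO wells with enzyme for no effect and DMSO wells lacking enzyme for full effect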
SENP8 block-1: SENP8 (human) protease inhibition; inhibition, % at 20 µM; 360,000 compounds, 0.64% hits; AID 602440; recombinant SENP8, Nedd8 substrate fluorescence; in the data active = inhibition mostly above about 40%, no sharp cut-off; inactive = mostly below about 27%
Target sequence (Q96LD8 whole entry, looked up): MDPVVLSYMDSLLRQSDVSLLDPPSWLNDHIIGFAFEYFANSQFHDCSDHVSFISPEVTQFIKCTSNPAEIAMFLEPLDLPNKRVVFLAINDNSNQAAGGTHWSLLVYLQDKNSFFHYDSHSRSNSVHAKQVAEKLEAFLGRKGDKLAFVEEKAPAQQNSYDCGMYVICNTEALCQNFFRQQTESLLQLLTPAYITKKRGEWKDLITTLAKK
SENP7 inh: SENP7 protease inhibition; recombinant SENP7, Z-RLRGG-aminoluciferin luminescence, 40 min; inhibition, % at 5 µM; 330,000 compounds, 1.5% hits;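 active = inhibition above about 50% at the single test dose, limit read from the data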;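 note: plate controls were DMSO with enzyme for no effect and no enzyme buffer wells for full effect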
Platelet DG rel: platelet dense granule release activity; inhibition, %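 (compounds screened at 7.5 µM in platelet-rich plasma)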; human platelet-rich plasma, SFLLRN dense granule ATP release, luminescence; 300,000 compounds, 0.22% hits;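 active = mean replicate score, as percent of positive control, at or above 50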
SENP8 block-2: blocks the human protease SENP8 | 330,000 compounds, 1.2% hits | inhibition, % at 10 µM | purified SENP8, Z-RLRGG-aminoluciferin cleavage, luminescence; in the data active = inhibition above about 50%
SENP1 FRET inh: blocks the human SENP1 SUMO protease catalytic domain; recombinant SENP1 catalytic domain, CyPet-SUMO1-YPet FRET cleavage; Q9P0U3; inhibition, % at 10 µM; 360,000 compounds, 0.21% hits;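 active = inhibition at least 30% at 10 µM, raw YFP signal under a set limit, fluorescence ratio 0.5 to 1.5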;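 note: 0% = enzyme with DMSO and 100% = no enzyme wells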
Target sequence (Q9P0U3 419-644 limits assumed): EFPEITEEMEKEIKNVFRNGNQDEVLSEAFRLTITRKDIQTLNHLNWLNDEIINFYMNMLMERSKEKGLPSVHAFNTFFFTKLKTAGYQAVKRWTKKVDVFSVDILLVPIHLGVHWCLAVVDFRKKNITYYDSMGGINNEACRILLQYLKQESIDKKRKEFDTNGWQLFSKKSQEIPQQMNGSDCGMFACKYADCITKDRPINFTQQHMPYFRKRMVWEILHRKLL
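Assay system – human recombinant His6-tagged SENP1 catalytic domain enzyme · Input – SENP1 enzyme, 20 pM final · Buffer or medium – Tris pH 8 buffer plus EDTA, NaCl, BME, BSA, NP40, catalase · Schedule – 50 min reaction at room temperature · Technique – FRET read of cyan and yellow fluorescence · Control set – no-enzyme wells low, DMSO-plus-enzyme wells high control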
SENP8 confirm: human SENP8 inhibition, confirmed. shares compounds with SENP7 inh. Recombinant SENP8, Z-RLRGG-aminoluciferin luminescence, 60 min. inhibition, % at 12.5 µM. 6,200 compounds, 40% hits;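 active = mean inhibition across replicates above about 50%, limit read from the data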
SENP6 conf: human SENP6 inhibition, confirmed; shares compounds with SENP7 inh; recombinant SENP6, Z-RLRGG-aminoluciferin luminescence; inhibition, % at 12.5 µM; 6,200 compounds, 58% hits
SENP7 confirm: confirmation of human SENP7 protease inhibitors; shares compounds with SENP7 inh; 6,200 compounds, 69% hits; inhibition, % at 12.5 µM; recombinant SENP7, Z-RLRGG-aminoluciferin luminescence, 40 min; AID 488917
Casp3 SENP sel: selectivity test for SENP inhibitors: human caspase-3 inhibition | AID 488918 | shares compounds with SENP7 inh | 6,200 compounds, 60% hits | inhibition, % at 12.5 µM | purified caspase-3, Z-DEVD-aminoluciferin luminescence, 60 min;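 active = mean inhibition above about 50%, limit read from the data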;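 note: plate controls were enzyme with DMSO for no effect and wells without caspase-3 for full effect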
Target sequence (P42574 28-227 limits assumed): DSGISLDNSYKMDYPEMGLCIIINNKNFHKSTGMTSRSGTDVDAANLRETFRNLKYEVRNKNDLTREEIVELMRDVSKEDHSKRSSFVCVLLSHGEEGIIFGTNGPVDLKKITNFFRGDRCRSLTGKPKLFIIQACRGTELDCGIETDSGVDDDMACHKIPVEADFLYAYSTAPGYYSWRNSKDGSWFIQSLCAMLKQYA
Luc interf: luminescence interference (SENP counter-screen); shares compounds with SENP7 inh; AID 488919; 6,200 compounds, 39% hits; inhibition, % at 12.5 µM; Pre-incubated SENP8/Z-RLRGG-aminoluciferin, luciferase luminescence interference;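 active = mean inhibition above about 50% when retested at one dose, limit read from the data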;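 note: plate controls were DMSO wells with completed reaction for no effect and substrate without enzyme for full effect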
* = called active by the depositor; i = inactive; · = no result given; ! = a repeat was not active. Compounds with a hit are over-represented: about 2.6% of the library has one in this group of screens.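 Rule for the calls, unless noted: active = mean inhibition above about 50% in the one-dose retest (limit read from the data); inactive = the rest.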

SMILES	SENP6 block	SENP8 block-1	SENP7 inh	Platelet DG rel	SENP8 block-2	SENP1 FRET inh	SENP8 confirm	SENP6 conf	SENP7 confirm	Casp3 SENP sel	Luc interf
COc1ccc(Nc2nc(-c3ccccc3)nc3ccccc23)cc1S(=O)(=O)N1CCOCC1	-3.5	-443.3	-6.8	10.9	-7.2	-1.0	·	·	·	·	·
COc1ccc(CCNC(=O)CCNS(=O)(=O)c2cccc3nonc23)cc1OC	-10.8	0.3	80.1*	-5.3	-1.0	1.5	-0.2	6.8	7.8	1.5	1.1
O=c1[nH]nc(-c2ccc(F)cc2)cc1-c1ccccc1	·	-171.2	·	2.9	·	1.6	·	·	·	·	·
COC(=O)c1ccccc1S(=O)(=O)N1CCC(C(=O)NCc2ccco2)CC1	-11.0	6.6	-8.4	·	2.0	0.6	·	·	·	·	·
CN(C)c1ccc(C(=O)Nc2nc3c(s2)CCCC3)cc1	95.4*	-397.2	98.1*	20.1	93.7*	-0.1	13.5	69.3*	82.2*	58.5*	38.1
O=C(Nc1nnc(SCC(=O)N2CCCCC2)s1)c1ccccc1F	99.2*	-2.6	-6.2	15.2	-13.2	0.4	-6.0	-9.9	-12.1	1.2	2.6
O=C(CCCN1C(=O)/C(=C/c2ccc3c(c2)OCO3)SC1=S)Nc1cccc(C(=O)O)c1	81.7*	9.9	47.5	-0.5	75.9*	-4.2	60.1*	82.2*	90.1*	63.1*	46.5
COc1ccc(C(=O)Nc2ccc(N3CCCC3)cc2)cc1Br	63.7*	28.4	1.0	1.5	59.9*	-2.7	1.0	20.4	14.5	48.4	12.5
O=C(O/N=C1/CCCc2occc21)c1ccc(Cl)cc1Cl	67.4*	5.0	73.1*	-10.4	54.6*	2.5	-1.8	46.0	42.6	53.2*	25.1
CC(C)c1ccc(NC(=O)C[n+]2ccn(C3=C([O-])c4ccccc4C3=O)c2)cc1	36.1	23.8	15.8	-1.4	7.5	-1.0	·	·	·	·	·
CCCCc1nc(SCC(=O)N2CCCC2)c2c(=O)n(C)c(=O)n(C)c2n1	-6.0	5.2	-2.7	-1.6	6.5	2.0	·	·	·	·	·
Cc1ccc2cc(NC(=O)c3ccccc3)ccc2n1	61.9*	3.4	64.4*	4.8	52.9*	1.6	7.7	43.2	81.2*	73.5*	62.7*
COc1cc2c(C#N)c(N3CCCC3)nc(N)c2c(N)n1	94.8*	i	72.9*!	-2.4	88.2*	-28.6	44.5	62.4*	37.4	7.2	-1.9
CCc1c(C)sc(NC(=O)Cc2ccccc2C)c1C(=O)N1CCOCC1	-11.6	-2.9	-4.7	-8.6	-9.4	0.7	·	·	·	·	·
CCNC(=O)COC(=O)c1ccc(-c2nc3ccccc3s2)s1	96.5*	-388.2	98.7*	46.0	96.3*	-2.9	87.4*	95.6*	100.9*	92.6*	10.9
Nn1c(Nc2ccccc2)nc2ccccc21	66.7*	24.2	41.6	17.8	28.4	1.7	50.9*	46.7	81.0*	72.7*	59.0*
Cc1nc2c(-c3ccccc3)c(C)nn2c(SCC(N)=O)c1Cc1ccccc1	-16.8	24.5	8.5	4.6	-10.0	4.0	·	·	·	·	·
CC(OC(=O)c1ncc(Cl)c(Cl)c1Cl)C(=O)NC1(C#N)CCCCC1 (stereo unspecified)	3.5	6.4	-2.8	6.2	2.5	-0.3	·	·	·	·	·
Nc1cccc(-c2nc3ccc(C(=O)c4ccccc4)cc3[nH]2)c1	84.7*	-24.1	80.9*	14.3	70.8*	0.2	80.2*	76.2*	92.7*	63.3*	82.9*
CN1CCN(c2ccc(-c3cccc(NC(=O)COc4ccc(Cl)cc4Cl)c3)nn2)CC1	31.3	1.0	66.7*	-9.0	19.4	-7.3	17.5	20.2	21.1	18.4	17.2
CCCCOc1ccc(/C=N/NC(=S)Nc2cc(C)ccc2C)cc1	9.7	5.4	-1.7	4.8	1.7	1.8	·	·	·	·	·
COc1ccc(Cn2c(O)c(C=Nc3ccc(OC)cc3)c3ccccc3c2=O)cc1	58.5*	-57.9	33.0	6.1	8.3	-29.6	9.7	15.8	8.0	2.7	-7.9
COCCN(CC(=O)Nc1ccccc1C(F)(F)F)C(=O)/C=C/c1cc(Cl)c2c(c1)OCCO2	·	-36.2	·	·	·	2.8	·	·	·	·	·
Cc1cc(NCc2ccccn2)ccc1Br	47.4	11.0	53.4*	7.9	38.6	-7.4	42.7	40.5	69.4*	39.0	51.6*
COc1ccc(CC(=O)Nc2cc(S(=O)(=O)N3CCCC3)ccc2Cl)c(OC)c1	-25.2	9.4	3.5	·	-6.3	1.3	·	·	·	·	·
SMILES	SENP6 block	SENP8 block-1	SENP7 inh	Platelet DG rel	SENP8 block-2	SENP1 FRET inh	SENP8 confirm	SENP6 conf	SENP7 confirm	Casp3 SENP sel	Luc interf
Cc1cccc(N(Cc2ccccc2)C(=O)c2cc(S(=O)(=O)N3CCOCC3)ccc2Cl)c1	-2.3	12.8	2.8	-23.9	-0.6	0.9	·	·	·	·	·
CCN(CC(=O)NCc1ccc(F)cc1)C(=O)/C=C/c1ccc(S(=O)(=O)N(CC)CC)cc1	14.4	6.9	-0.3	-4.2	-5.2	3.6	·	·	·	·	·
Cc1ccccc1C(=O)O/N=C(\N)c1ccccc1	94.8*	12.8	100.1*	60.2*	93.1*	2.0	96.9*	97.7*	102.2*	98.1*	95.6*
Cc1occc1C(=O)N/N=C/C=C/c1ccccc1	58.4*	22.3	54.8*	27.7	43.3	-3.5	70.1*	68.3*	91.2*	86.2*	70.0*
O=C(Nc1ccc2c(c1)OCO2)c1ccccn1	65.6*	12.3	57.1*	·	52.7*	0.5	71.3*	71.0*	88.1*	88.7*	73.2*
Cc1[nH]n(C2=NCCS2)c(=O)c1N=Nc1cccc(C(F)(F)F)c1	74.3*	30.2	30.9	2.8	19.5	2.0	35.1	29.8	25.5	47.8	3.9
OC(COCC1CC=CCC1)Cn1cnc2ccccc21 (stereo unspecified)	8.5	19.7	-2.8	0.5	7.7	-3.6	·	·	·	·	·
CCOc1cc(-c2nc(-c3ccccc3OC)no2)cc(OCC)c1OCC	-12.3	6.5	-12.4	-0.1	-9.6	2.5	·	·	·	·	·
Cc1ccc(C(=O)Nc2nnc(-c3ccco3)o2)cc1	44.4	27.5	44.4	11.6	-5.5	1.9	·	·	·	·	·
Oc1[nH]c2ccc(Br)cc2c1N=Nc1ccc(F)cc1	-2.5	23.0	7.1	5.4	2.8	13.2	·	·	·	·	·

Compound activity: PubChem BioAssay, several laboratories
